Screening data (PubChem)
MC4R ag barr: activates human MC4R beta-arrestin recruitment | AID 540308 | activation, % at 8.9 µM | P32245 | 360,000 tested, 0.98% active | U2OS MC4R beta-arrestin complementation, luminescence; percent of melanotan II response, DMSO zero;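 active = activation above a per-plate cutoff, the mean activation of sample wells on that plate plus 3 SD, cut at about 8% in these data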
Target sequence (P32245 whole entry, looked up): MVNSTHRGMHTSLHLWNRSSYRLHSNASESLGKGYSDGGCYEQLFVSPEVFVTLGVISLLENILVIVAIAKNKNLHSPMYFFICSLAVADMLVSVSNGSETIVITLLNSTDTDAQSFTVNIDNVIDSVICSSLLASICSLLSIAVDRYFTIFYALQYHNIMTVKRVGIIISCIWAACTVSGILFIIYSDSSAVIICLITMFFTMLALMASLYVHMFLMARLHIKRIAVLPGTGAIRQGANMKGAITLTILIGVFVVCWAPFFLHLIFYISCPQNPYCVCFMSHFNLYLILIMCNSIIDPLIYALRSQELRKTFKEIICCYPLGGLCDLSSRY
TAAR1 antag: antagonists of human TAAR1 | CHO RD-HGA16 TAAR1, Fluo-8 calcium fluorescence, antagonist | inhibition, % at 3 µM | 360,000 tested, 1.5% active | AID 624466;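 active = inhibition above a per-plate cutoff, the mean inhibition of test compounds on that plate plus 3 SD, cut at about 49% in these data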;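 note: 0% = DMSO plus EC80 beta-PEA response and 100% = DMSO alone without agonist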
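Material: RD-HGA16 CHO cells with stable hTAAR1 and Gα16; Dosing: single nominal final test compound concentration of 3 µM; Schedule: seeding 17-24 h prior, 75-min 37 °C, 30-min RT dye loading; Detection: kinetic Fluo-8 calcium fluorescence measurement; Measure: % inhibition from peak post-agonist over basal fluorescence ratio; Benchmarks: vehicle and agonist controls.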
MC4R antag cAMP: blocks human MC4R cAMP signaling | P32245 | MC4R-expressing cells, MTII-stimulated cAMP, LANCE TR-FRET | inhibition, % at 6.5 µM | 360,000 tested, 0.48% active | AID 540295;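 active = inhibition above its plate's cutoff, the mean of tested wells on that plate plus 3 SD, cut at about 29% in these data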;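 note: 0% = Melanotan II alone and 100% = Melanotan II plus saturating MCL0020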
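System – human MC4R-expressing U2OS cells · Also added – Melanotan II · Dosing – one concentration, 6.5 µM nominal · Timing – 30-min compound, 1-h challenge, 1-h detection, room temperature · Measured by – Eu-cAMP/anti-cAMP TR-FRET, emission 671 nm · Replicates – singlicate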
Beta2AR agonist: agonists of human beta-2 adrenergic receptor inducing internalization; P07550; Am2.2-beta2AR cells, FAP receptor internalization, flow cytometry; response, % (no concentration beside the values); 340,000 tested, 0.43% active; AID 504454;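 active = response above a set limit, near 3 SD of response in nonfluorescent compounds, cut at about 42% in these data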
m5-HT2A agonist: mouse HTR2A agonism via beta-arrestin recruitment. P35363. CHO-K1 mHTR2A beta-arrestin complementation, luminescence; percent of 30 µM serotonin response. activation, % at 7.6 µM. 360,000 tested, 0.66% active;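 active = activation above a run cutoff, the mean activation of all tested compounds plus 3 SD, cut at about 14% in these data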;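 note: 0% = plate median of compound wells and 100% = 30 µM serotonin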
TAAR1 agonist: human TAAR1 agonism; Q96RJ0; CHO RD-HGA16 TAAR1, Fluo-8 calcium fluorescence; vehicle wells 0%, saturating PEA agonist 100%; activation, % at 3 µM; 360,000 tested, 0.99% active; AID 624467;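 active = activation above the mean activation of all test compounds in the run plus 3 SD, cut at about 38% in these data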
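Test system: RD-HGA16 (CHO) cells co-expressing Gα16 and hTAAR1 | Doses: Single dose, 3 µM | Schedule: 17-24 h seeding, 75 min 37 °C dye, 30 min RT | Evaluation: % activation from peak over basal fluorescence ratio, DMSO-to-PEA scaled | Technique: Kinetic Fluo-8 calcium fluorescence | Benchmarks: Low control DMSO, high control PEA (EC100)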
Active calls of the source: *; · = not tested or not shown. An excerpt weighted towards active compounds, which were near 4.3% of everything screened.

SMILES | MC4R ag barr | TAAR1 antag | MC4R antag cAMP | Beta2AR agonist | m5-HT2A agonist | TAAR1 agonist
Cc1c(NC(=O)/C=C/c2cn(-c3ccccc3)nc2-c2ccccc2)c(=O)n(-c2ccccc2)n1C | 0 | 52* | 5 | 38 | 2 | 12
COc1ccccc1CNC(=O)C[C@@H]1CC[C@H]2[C@@H](COC[C@H](O)CN2Cc2ccccc2)O1 | · | 9 | · | · | 1 | 3
Cc1ccc(C(=O)NCC(c2ccco2)N2CCc3ccccc3C2)cc1 (configuration not stated) | -1 | -11 | 0 | 4 | -8 | 40*
COc1cccc(OC)c1C(=O)Nc1ccc(Br)c(C(=O)c2ccccc2)c1 | 0 | 53* | 4 | 1 | 8 | -1
CN1/C(=C\C(=O)c2ccco2)C(C)(C)c2ccccc21 | 0 | 58* | 18 | -68 | -2 | 2
COc1cccc(/C=N/NC(=O)c2cc3c(OC)cccc3[nH]2)c1OC | -2 | 55* | -3 | 2 | -3 | 9
CC1Cc2cc(-c3csc(NC(=O)Cc4ccccc4)n3)ccc2N1S(C)(=O)=O (configuration not stated) | -1 | 54* | 5 | 10 | -14 | 8
O=C(Nc1ccc(OCCO)cc1)c1csc([C@@H]2O[C@H](CO)[C@H](O)[C@H](O)[C@H]2O)n1 | -1 | -17 | 10 | · | -4 | 3
CCOc1cc(CNCCO)cc(Br)c1OCc1ccc(Cl)cc1 | -1 | 27 | -5 | 36 | -7 | 40*
COC(=O)n1c(SC)nc2ccccc21 | 2 | 6 | 9 | 78* | 0 | 3
O=C1CCC(OCc2ccccc2)CCN1[C@H](CSc1ccccc1)Cc1ccccc1 (some centres not stated) | · | 35 | · | · | -2 | 3
O=c1ccc2ccc(OCc3nnc(-c4ccccc4Br)o3)cc2o1 | -1 | 12 | 0 | -18 | -6 | 23
COc1ccccc1N(C)S(=O)(=O)c1ccc(C(=O)OCC(=O)N(C)c2ccccc2)cc1 | -3 | 12 | 4 | 6 | -3 | 2
CC1C(=O)N(Cc2cn(CCC3OCCCO3)nn2)CCS(=O)(=O)N1Cc1ccc(-c2ccc(Cl)c(Cl)c2)cc1 (configuration not stated) | -1 | 69* | 12 | · | 5 | 15
CCc1nnc(NC(=O)CSc2nc3ccc(OC)cc3[nH]2)s1 | -1 | -29 | 10 | -3 | 5 | 3
Cc1ccc(Nc2ncnc(-n3cccc3)n2)cc1Cl | 2 | -23 | -6 | 4 | 6 | 0
O=C(N[C@H](C(=O)N1CCC[C@H]1C(=O)NCCc1ccccc1Cl)C1CCCCC1)c1ccc(Cl)c(Cl)c1 | · | -1 | · | · | · | 4
CCc1ccc2oc(-c3cccc(NC(=O)c4cccnc4)c3)nc2c1 | 1 | 49* | 5 | 15 | 10 | 15
O=C(NCc1ccccn1)[C@@H]1CCCN1C(=O)[C@@H]1CCCN1 | · | -2 | · | · | 1 | 3
COc1ccccc1NC(=O)CC1C(=O)Nc2ccccc2N1C(=O)c1ccccc1 (configuration not stated) | -1 | -4 | 8 | -6 | -2 | 2
O=C1CSC(=S)N1N=Cc1ccc2c(c1)OCO2 | -2 | 8 | -2 | -4 | -8 | -1
CN(CC(=O)Nc1ccc(Cl)cc1)C(=O)c1cccc(S(=O)(=O)N2CCN(Cc3ccccc3)CC2)c1 | -2 | 50* | 18 | 9 | 4 | 18
COc1cc(F)cc(-c2ccc3c(c2)c(-c2cccs2)c(-c2cc(OC)cc(OC)c2)n3C)c1 | -1 | 10 | -8 | 4 | 4 | 50*
COc1ccc(NC(=O)c2sc3nc(C)nc(N4CCN(c5ccccn5)CC4)c3c2C)cc1Cl | 1 | 29 | 3 | 16 | 5 | 2
COc1ccc(O)c(-c2c(-c3ccc(Cl)cc3)n[nH]c2C)c1 | -1 | 6 | 3 | -4 | 0 | 3
